{"source": "ChEMBL document CHEMBL3808372", "about": "“Identification of quinones as novel PIM1 kinase inhibitors” (Bioorg Med Chem Lett, 2016)", "key": {"[1]": {"target": "Aurora kinase A (Homo sapiens) (UniProt O14965)", "assay": "Inhibition of human AURKA (122 to 401 amino acid residues) assessed as enzyme activity at 10 uM by KINOMEScan assay", "set-up": "scale not given: the % may be the effect or the level left", "in_short": "(§1)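 Competition binding screen on a 100-kinase KINOMEscan panel, compound tested at a single 10 μM concentration. Primary binding read-out expressed as % Ctrl = (test compound signal − positive control signal)/(negative control signal − positive control signal) × 100, with lower values meaning stronger binding.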"}, "[2]": {"target": "Serine/threonine-protein kinase B-raf (Homo sapiens) (UniProt P15056)", "assay": "Inhibition of human BRAF (429 to 741 amino acid residues) assessed as enzyme activity at 10 uM by KINOMEScan assay", "set-up": "scale not given: the % may be the effect or the level left", "in_short": "as §1"}, "[3]": {"target": "Tyrosine-protein kinase BTK (Homo sapiens) (UniProt Q06187)", "assay": "Inhibition of full length human BTK assessed as enzyme activity at 10 uM by KINOMEScan assay", "set-up": "scale not given: the % may be the effect or the level left", "in_short": "(§2)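 Commercial KINOMEscan binding panel of 100 kinases, test compound at 10 μM. Results are primary-screen binding interactions expressed as % Ctrl = (test compound signal − positive control signal)/(negative control signal − positive control signal) × 100. Lower % Ctrl means stronger binding.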"}, "[4]": {"target": "Cyclin-dependent kinase 9 (Homo sapiens) (UniProt P50750)", "assay": "Inhibition of full length human CDK9 expressed in bacterial system assessed as enzyme activity at 10 uM by KINOMEScan assay", "set-up": "scale not given: the % may be the effect or the level left", "in_short": "as §2"}, "[5]": {"target": "Macrophage colony-stimulating factor 1 receptor (Homo sapiens) (UniProt P07333)", "assay": "Inhibition of human CSF1R (564 to 939 amino acid residues) assessed as enzyme activity at 10 uM by KINOMEScan assay expressed in bacterial system assessed as enzyme activity at 10 uM by KINOMEScan assay", "set-up": "scale not given: the % may be the effect or the level left", "in_short": "as §1"}, "[6]": {"target": "Epidermal growth factor receptor (Homo sapiens) (UniProt P00533)", "assay": "Inhibition of human EGFR (669 to 1011 amino acid residues) assessed as enzyme activity at 10 uM by KINOMEScan assay expressed in bacterial system assessed as enzyme activity at 10 uM by KINOMEScan assay", "set-up": "scale not given: the % may be the effect or the level left", "in_short": "as §2"}, "[7]": {"test_system": "Epidermal growth factor receptor (Homo sapiens), P00533 [L858R]", "assay": "Inhibition of human EGFR L858R mutant (669 to 1011 amino acid residues) assessed as enzyme activity at 10 uM by KINOMEScan assay expressed in bacterial system assessed as enzyme activity at 10 uM by KINOMEScan assay", "set-up": "scale not given: the % may be the effect or the level left", "in_short": "as §2"}, "[8]": {"target": "Fibroblast growth factor receptor 3 (Homo sapiens) (UniProt P22607)", "sequence (P22607 23-806 limits assumed)": "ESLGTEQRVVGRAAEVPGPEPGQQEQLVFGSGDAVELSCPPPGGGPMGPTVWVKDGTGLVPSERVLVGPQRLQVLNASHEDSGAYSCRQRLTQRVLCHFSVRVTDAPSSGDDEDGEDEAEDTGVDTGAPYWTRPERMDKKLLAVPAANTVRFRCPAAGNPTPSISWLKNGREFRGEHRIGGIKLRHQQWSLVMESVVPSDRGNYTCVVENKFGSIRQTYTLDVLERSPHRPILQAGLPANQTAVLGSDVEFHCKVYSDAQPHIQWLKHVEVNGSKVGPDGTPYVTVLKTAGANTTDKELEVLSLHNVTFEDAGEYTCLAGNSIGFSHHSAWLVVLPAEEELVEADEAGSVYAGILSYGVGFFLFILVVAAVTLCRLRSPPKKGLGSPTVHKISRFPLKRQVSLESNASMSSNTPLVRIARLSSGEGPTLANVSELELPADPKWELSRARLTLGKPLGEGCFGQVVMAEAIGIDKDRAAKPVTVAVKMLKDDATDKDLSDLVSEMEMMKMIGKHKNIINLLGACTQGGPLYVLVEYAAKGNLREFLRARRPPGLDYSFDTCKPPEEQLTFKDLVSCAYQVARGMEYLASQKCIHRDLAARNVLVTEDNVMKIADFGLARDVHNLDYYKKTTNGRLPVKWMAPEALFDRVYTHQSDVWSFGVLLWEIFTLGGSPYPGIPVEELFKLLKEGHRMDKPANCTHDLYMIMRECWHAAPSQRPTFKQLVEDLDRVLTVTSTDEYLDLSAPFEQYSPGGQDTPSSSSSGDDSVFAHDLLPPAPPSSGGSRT", "assay": "Inhibition of human FGFR3 (442 to 771 amino acid residues) assessed as enzyme activity at 10 uM by KINOMEScan assay expressed in bacterial system assessed as enzyme activity at 10 uM by KINOMEScan assay", "set-up": "scale not given: the % may be the effect or the level left", "in_short": "as §1"}, "[9]": {"target": "Receptor-type tyrosine-protein kinase FLT3 (Homo sapiens) (UniProt P36888)", "assay": "Inhibition of human FLT3 (646 to 1225 amino acid residues) assessed as enzyme activity at 10 uM by KINOMEScan assay expressed in bacterial system assessed as enzyme activity at 10 uM by KINOMEScan assay", "set-up": "scale not given: the % may be the effect or the level left", "in_short": "as §1"}, "[10]": {"target": "Mitogen-activated protein kinase kinase kinase 4 (Homo sapiens) (UniProt Q9Y6R4)", "assay": "Inhibition of human MAP3K4 (1319 to 1608 amino acid residues) expressed in bacterial system assessed as enzyme activity at 10 uM by KINOMEScan assay", "set-up": "scale not given: the % may be the effect or the level left", "in_short": "as §2"}, "[11]": {"target": "MAP kinase-interacting serine/threonine-protein kinase 1 (Homo sapiens) (UniProt Q9BUB5)", "assay": "Inhibition of full length human MKNK1 assessed as enzyme activity at 10 uM by KINOMEScan assay", "set-up": "scale not given: the % may be the effect or the level left", "in_short": "as §1"}, "[12]": {"target": "MAP kinase-interacting serine/threonine-protein kinase 2 (Homo sapiens) (UniProt Q9HBH9)", "assay": "Inhibition of human MKNK2 (63 to 388 amino acid residues) assessed as enzyme activity at 10 uM by KINOMEScan assay", "set-up": "scale not given: the % may be the effect or the level left", "in_short": "as §1"}, "[13]": {"target": "Mitogen-activated protein kinase 14 (Homo sapiens) (UniProt Q16539)", "assay": "Inhibition of full length human p38-alpha expressed in bacterial system assessed as enzyme activity at 10 uM by KINOMEScan assay", "set-up": "scale not given: the % may be the effect or the level left", "in_short": "as §2"}, "[14]": {"target": "Mitogen-activated protein kinase 11 (Homo sapiens) (UniProt Q15759)", "sequence (Q15759 whole entry)": "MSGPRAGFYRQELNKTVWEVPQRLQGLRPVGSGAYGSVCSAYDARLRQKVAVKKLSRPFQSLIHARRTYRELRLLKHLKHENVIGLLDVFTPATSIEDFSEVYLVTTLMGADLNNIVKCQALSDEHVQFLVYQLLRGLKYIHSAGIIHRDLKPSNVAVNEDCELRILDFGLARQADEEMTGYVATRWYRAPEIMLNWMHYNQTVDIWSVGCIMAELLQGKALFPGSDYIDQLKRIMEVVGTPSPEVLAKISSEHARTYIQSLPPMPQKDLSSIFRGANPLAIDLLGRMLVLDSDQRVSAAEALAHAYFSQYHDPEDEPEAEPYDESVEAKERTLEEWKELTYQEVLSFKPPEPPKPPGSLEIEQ", "assay": "Inhibition of full length human p38-beta expressed in bacterial system assessed as enzyme activity at 10 uM by KINOMEScan assay", "set-up": "scale not given: the % may be the effect or the level left", "in_short": "as §1"}, "[15]": {"target": "Serine/threonine-protein kinase PLK4 (Homo sapiens) (UniProt O00444)", "sequence (O00444 whole entry, the tested form may be a part)": "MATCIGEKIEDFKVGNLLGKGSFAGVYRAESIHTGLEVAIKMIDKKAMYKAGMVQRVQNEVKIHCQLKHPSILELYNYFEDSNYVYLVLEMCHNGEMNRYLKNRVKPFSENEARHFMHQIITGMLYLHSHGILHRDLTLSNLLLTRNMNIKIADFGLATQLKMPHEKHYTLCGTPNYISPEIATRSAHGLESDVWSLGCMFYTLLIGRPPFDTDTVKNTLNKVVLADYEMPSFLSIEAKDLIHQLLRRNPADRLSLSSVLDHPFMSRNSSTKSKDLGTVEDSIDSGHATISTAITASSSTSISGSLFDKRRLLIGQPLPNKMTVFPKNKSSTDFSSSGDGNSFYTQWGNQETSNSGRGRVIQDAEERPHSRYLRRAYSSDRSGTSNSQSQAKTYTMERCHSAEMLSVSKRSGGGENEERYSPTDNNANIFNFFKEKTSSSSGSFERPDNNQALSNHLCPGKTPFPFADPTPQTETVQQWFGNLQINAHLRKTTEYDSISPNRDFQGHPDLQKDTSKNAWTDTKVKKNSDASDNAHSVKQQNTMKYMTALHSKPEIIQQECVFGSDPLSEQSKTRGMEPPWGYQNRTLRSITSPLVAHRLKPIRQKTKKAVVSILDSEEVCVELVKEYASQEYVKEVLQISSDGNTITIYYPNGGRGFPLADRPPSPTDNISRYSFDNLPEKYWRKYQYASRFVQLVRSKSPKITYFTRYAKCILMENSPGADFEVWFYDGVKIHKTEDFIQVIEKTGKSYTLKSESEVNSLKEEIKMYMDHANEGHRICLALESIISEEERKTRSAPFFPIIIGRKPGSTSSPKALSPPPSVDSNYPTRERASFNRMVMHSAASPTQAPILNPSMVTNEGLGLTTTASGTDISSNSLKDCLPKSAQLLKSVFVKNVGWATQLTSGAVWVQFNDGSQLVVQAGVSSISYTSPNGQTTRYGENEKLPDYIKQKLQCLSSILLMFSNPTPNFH", "assay": "Inhibition of human PLK4 (1 to 273 amino acid residues) assessed as enzyme activity at 10 uM by KINOMEScan assay", "set-up": "scale not given: the % may be the effect or the level left", "in_short": "(§3)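 Single-concentration competition binding screen (KINOMEscan) across a 100-kinase panel at 10 μM. Primary binding read-out is reported as % of control: (test signal − positive-control signal)/(negative-control signal − positive-control signal) × 100. Lower values indicate stronger binding.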"}, "[16]": {"target": "RAF proto-oncogene serine/threonine-protein kinase (Homo sapiens) (UniProt P04049)", "assay": "Inhibition of human RAF1 (330 to 640 amino acid residues) expressed in bacterial system assessed as enzyme activity at 10 uM by KINOMEScan assay", "set-up": "scale not given: the % may be the effect or the level left", "in_short": "as §2"}, "[17]": {"target": "Serine/threonine-protein kinase RIO2 (Homo sapiens) (UniProt Q9BVS4)", "assay": "Inhibition of human RIOK2 (1 to 313 amino acid residues) assessed as enzyme activity at 10 uM by KINOMEScan assay", "set-up": "scale not given: the % may be the effect or the level left", "in_short": "as §2"}, "[18]": {"target": "Ribosomal protein S6 kinase alpha-2 (Homo sapiens) (UniProt Q15349)", "assay": "Inhibition of human RSK2 Kin.Dom.1-N-terminal (1 to 394 amino acid residues) assessed as enzyme activity at 10 uM by KINOMEScan assay", "set-up": "scale not given: the % may be the effect or the level left", "in_short": "as §3"}, "[19]": {"target": "Serine/threonine-protein kinase pim-1 (Homo sapiens, UniProt P11309)", "assay": "Inhibition of recombinant human Pim1"}, "[20]": {"target": "High affinity nerve growth factor receptor (Homo sapiens) (UniProt P04629)", "sequence (P04629 33-796 limits assumed)": "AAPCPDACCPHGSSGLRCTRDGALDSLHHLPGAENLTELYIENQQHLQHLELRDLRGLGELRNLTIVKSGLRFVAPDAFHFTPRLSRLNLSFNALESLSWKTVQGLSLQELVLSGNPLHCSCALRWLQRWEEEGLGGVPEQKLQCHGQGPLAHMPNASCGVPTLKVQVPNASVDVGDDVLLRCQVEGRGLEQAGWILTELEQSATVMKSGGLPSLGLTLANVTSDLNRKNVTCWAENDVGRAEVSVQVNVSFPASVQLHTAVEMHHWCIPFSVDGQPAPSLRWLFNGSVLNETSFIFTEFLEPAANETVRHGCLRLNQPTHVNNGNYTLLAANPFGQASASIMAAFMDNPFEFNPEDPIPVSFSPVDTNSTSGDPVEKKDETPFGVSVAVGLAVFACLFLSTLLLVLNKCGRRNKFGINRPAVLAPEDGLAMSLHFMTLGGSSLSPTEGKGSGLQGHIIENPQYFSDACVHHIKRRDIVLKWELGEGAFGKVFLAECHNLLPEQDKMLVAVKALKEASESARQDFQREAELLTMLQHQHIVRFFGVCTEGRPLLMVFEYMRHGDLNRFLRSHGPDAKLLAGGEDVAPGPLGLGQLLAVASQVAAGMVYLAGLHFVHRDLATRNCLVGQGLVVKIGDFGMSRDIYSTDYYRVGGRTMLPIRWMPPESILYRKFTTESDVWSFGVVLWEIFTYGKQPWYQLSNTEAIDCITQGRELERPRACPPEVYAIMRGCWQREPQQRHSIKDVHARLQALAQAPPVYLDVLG", "assay": "Inhibition of human TRKA (475 to 790 amino acid residues) assessed as enzyme activity at 10 uM by KINOMEScan assay", "set-up": "scale not given: the % may be the effect or the level left", "in_short": "as §2"}, "[21]": {"target": "Testis-specific serine/threonine-protein kinase 1 (Homo sapiens) (UniProt Q9BXA7)", "sequence (Q9BXA7 whole entry)": "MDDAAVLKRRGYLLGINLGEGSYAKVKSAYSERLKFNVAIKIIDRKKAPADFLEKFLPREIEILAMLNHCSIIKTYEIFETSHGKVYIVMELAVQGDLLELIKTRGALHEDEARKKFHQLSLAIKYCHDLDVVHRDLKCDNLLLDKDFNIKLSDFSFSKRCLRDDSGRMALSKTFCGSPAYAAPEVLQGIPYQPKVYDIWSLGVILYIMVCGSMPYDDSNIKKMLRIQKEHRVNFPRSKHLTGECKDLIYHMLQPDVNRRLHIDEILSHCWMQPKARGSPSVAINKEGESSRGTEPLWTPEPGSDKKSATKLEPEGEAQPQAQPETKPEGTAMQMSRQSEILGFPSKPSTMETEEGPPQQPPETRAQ", "assay": "Inhibition of full length human TSSK1B expressed in bacterial system assessed as enzyme activity at 10 uM by KINOMEScan assay", "set-up": "scale not given: the % may be the effect or the level left", "in_short": "as §1"}, "[22]": {"target": "Non-receptor tyrosine-protein kinase TYK2 (Homo sapiens) (UniProt P29597)", "assay": "Inhibition of human TYK2 JH1 catalytic domain (877 to 1187 amino acid residues) assessed as enzyme activity at 10 uM by KINOMEScan assay", "set-up": "scale not given: the % may be the effect or the level left", "in_short": "as §3"}, "[23]": {"target": "Serine/threonine-protein kinase ULK2 (Homo sapiens) (UniProt Q8IYT8)", "sequence (Q8IYT8 whole entry, the tested form may be a part)": "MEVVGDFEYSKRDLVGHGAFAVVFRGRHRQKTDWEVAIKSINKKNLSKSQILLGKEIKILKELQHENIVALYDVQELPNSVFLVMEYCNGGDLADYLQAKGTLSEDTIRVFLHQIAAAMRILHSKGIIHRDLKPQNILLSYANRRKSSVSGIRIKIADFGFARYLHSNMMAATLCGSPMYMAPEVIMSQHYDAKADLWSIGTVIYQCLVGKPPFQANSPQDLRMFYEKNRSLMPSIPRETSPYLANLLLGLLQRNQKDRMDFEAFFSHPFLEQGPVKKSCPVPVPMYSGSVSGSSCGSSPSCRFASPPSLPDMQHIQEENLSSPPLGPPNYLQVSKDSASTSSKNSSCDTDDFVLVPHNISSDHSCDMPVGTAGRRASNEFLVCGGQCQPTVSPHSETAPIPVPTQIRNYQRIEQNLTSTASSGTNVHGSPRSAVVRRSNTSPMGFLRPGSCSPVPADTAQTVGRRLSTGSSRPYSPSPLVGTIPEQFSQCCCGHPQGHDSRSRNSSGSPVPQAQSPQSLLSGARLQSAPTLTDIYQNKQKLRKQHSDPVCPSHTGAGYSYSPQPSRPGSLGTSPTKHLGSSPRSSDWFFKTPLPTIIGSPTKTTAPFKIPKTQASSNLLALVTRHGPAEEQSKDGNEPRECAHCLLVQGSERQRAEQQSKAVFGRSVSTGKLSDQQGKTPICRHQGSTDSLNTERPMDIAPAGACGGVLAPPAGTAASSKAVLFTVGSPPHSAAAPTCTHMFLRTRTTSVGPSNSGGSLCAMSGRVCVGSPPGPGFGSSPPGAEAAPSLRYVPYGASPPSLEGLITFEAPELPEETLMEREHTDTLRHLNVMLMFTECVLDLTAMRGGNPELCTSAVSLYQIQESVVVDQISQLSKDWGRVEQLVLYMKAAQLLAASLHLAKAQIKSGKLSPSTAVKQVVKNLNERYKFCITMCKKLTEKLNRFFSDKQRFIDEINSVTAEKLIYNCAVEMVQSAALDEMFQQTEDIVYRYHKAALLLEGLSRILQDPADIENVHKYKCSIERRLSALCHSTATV", "assay": "Inhibition of human ULK2 (1 to 301 amino acid residues) assessed as enzyme activity at 10 uM by KINOMEScan assay", "set-up": "scale not given: the % may be the effect or the level left", "in_short": "as §3"}, "[24]": {"target": "Serine/threonine-protein kinase 32C (Homo sapiens) (UniProt Q86UX6)", "assay": "Inhibition of human YANK3 (68 to 486 amino acid residues) expressed in bacterial system assessed as enzyme activity at 10 uM by KINOMEScan assay", "set-up": "scale not given: the % may be the effect or the level left", "in_short": "as §3"}, "[25]": {"target": "Tyrosine-protein kinase ZAP-70 (Homo sapiens) (UniProt P43403)", "sequence (P43403 whole entry, the tested form may be a part)": "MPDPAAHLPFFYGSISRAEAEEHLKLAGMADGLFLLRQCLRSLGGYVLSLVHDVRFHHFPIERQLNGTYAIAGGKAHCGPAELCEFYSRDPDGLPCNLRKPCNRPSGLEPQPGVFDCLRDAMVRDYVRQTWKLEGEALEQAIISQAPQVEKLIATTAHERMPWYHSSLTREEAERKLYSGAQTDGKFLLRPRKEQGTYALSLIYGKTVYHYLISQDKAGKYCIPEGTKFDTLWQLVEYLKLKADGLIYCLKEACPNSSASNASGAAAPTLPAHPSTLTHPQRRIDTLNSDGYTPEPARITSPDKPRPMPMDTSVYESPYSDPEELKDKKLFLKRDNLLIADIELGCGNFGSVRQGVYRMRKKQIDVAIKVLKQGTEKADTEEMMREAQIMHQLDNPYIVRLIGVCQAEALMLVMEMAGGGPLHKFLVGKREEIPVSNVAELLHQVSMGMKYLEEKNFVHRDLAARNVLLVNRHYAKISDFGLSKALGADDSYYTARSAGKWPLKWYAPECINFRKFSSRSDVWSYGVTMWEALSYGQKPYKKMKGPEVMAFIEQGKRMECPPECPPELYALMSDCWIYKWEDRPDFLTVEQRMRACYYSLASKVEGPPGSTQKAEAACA", "assay": "Inhibition of human ZAP70 (20 to 299 amino acid residues) assessed as enzyme activity at 10 uM by KINOMEScan assay", "set-up": "scale not given: the % may be the effect or the level left", "in_short": "as §2"}}, "data": [{"smiles": "O=C1C2=C(C(=O)c3c(O)ccc(O)c31)[C@@H](O)[C@@H](O)[C@@H](O)C2", "values": [{"measurement": "Activity", "setting": "[1]", "result": 87, "unit": "%"}, {"measurement": "Activity", "setting": "[2]", "result": 87, "unit": "%"}, {"measurement": "Activity", "setting": "[3]", "result": 100, "unit": "%"}, {"measurement": "Activity", "setting": "[4]", "result": 100, "unit": "%"}, {"measurement": "Activity", "setting": "[5]", "result": 77, "unit": "%"}, {"measurement": "Activity", "setting": "[6]", "result": 88, "unit": "%"}, {"measurement": "Activity", "setting": "[7]", "result": 78, "unit": "%"}, {"measurement": "Activity", "setting": "[8]", "result": 93, "unit": "%"}, {"measurement": "Activity", "setting": "[9]", "result": 84, "unit": "%"}, {"measurement": "Activity", "setting": "[10]", "result": 100, "unit": "%"}, {"measurement": "Activity", "setting": "[11]", "result": 45, "unit": "%"}, {"measurement": "Activity", "setting": "[12]", "result": 98, "unit": "%"}, {"measurement": "Activity", "setting": "[13]", "result": 100, "unit": "%"}, {"measurement": "Activity", "setting": "[14]", "result": 92, "unit": "%"}, {"measurement": "Activity", "setting": "[15]", "result": 89, "unit": "%"}, {"measurement": "Activity", "setting": "[16]", "result": 100, "unit": "%"}, {"measurement": "Activity", "setting": "[17]", "result": 86, "unit": "%"}, {"measurement": "Activity", "setting": "[18]", "result": 53, "unit": "%"}, {"measurement": "IC50", "setting": "[19]", "result": 19.2, "unit": "µM"}, {"measurement": "Activity", "setting": "[20]", "result": 78, "unit": "%"}, {"measurement": "Activity", "setting": "[21]", "result": 89, "unit": "%"}, {"measurement": "Activity", "setting": "[22]", "result": 57, "unit": "%"}, {"measurement": "Activity", "setting": "[23]", "result": 88, "unit": "%"}, {"measurement": "Activity", "setting": "[24]", "result": 89, "unit": "%"}, {"measurement": "Activity", "setting": "[25]", "result": 100, "unit": "%"}]}]}
